Results on 1 molecule are retold here after ChEMBL document CHEMBL4765320, “Identification and optimization of piperine analogues as neuroprotective agents for the treatment of Parkinson's disease via the activation of Nrf2/keap1 pathway” (Eur J Med Chem, 2020).

Test [1] deals with PC-12. The test can be described thus: Neuroprotective activity against H2O2-induced cytotoxicity in rat PC-12 cells assessed as cell viability at 100 uM pretreated for 24 hrs followed by H2O2 challenge and measured after 24 hrs by MTT assay (reference value: 52.81 +/- 6%). Format: functional, cell-based. As to conditions: time 48.0 hrs. On the technique in general: Tetrazolium assays rely on reduction of a dye to a coloured formazan, in cell work by metabolically active cells.

The test system of test [2] is PC-12. Description: Inhibition of H202-induced apoptosis in rat PC-12 cells assessed as early apoptotic cells at 50 uM after 24 hrs by Annexin-V-FITC/PI-staining based flow cytometric analysis (reference value: 15.16%). Format: functional. Also noted: scale not given: the % may be the effect or the level left. The gist of the method: (§1)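 PC12 cells seeded 2 × 10⁵/well for 24 h, pretreated 24 h with 12.5, 25, 50 or 100 µM compound, then given fresh medium containing 650 µM H2O2. Harvested cells washed in binding buffer, stained 5 min with Annexin V-FITC/PI, analysed by flow cytometry.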
A general note: Flow cytometry measures light scatter and fluorescence of single cells or particles in a stream.

Test [3] concerns Mus musculus. The test can be described thus: Neuroprotective activity in lesioned C57BL/6 mouse model of Parkinson's disease assessed as increase in time spent on rotarod at 100 mg/kg, po administered for 2 week before MPTP stimulation by rotarod test. Format: functional. Particulars: time 2 weeks. The gist of the method: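 Male 10-week-old C57BL/6 mice (20–23 g), n = 6/group. Prophylactic: oral compound (50 or 100 mg/kg in saline) 2 weeks, then MPTP-HCl 25 mg/kg i.p. in week 3. Therapeutic: MPTP-HCl 25 mg/kg i.p. 1 week, then oral 100 mg/kg 2 weeks. Saline vehicle. Pole/rotarod training last 3 days; TH immunohistochemistry on SNpc and striatum.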
In general terms: The rotarod test checks motor coordination on a turning rod.

The test system of test [4] is PC-12. Description: Upregulation of HO-1 expression in rat PC-12 cell incubated for 24 hrs by Western blot analysis. Format: functional. The gist of the method:
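PC12 cells treated with compound for 24 h; lysates resolved by SDS-PAGE, transferred to PVDF and probed for HO-1 and NQO1; band intensities quantified densitometrically. Mean ± SD of three independent experiments.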

Test [5] concerns PC-12. The test can be described thus: Inhibition of H202-induced apoptosis in rat PC-12 cells assessed as late apoptotic cells at 25 uM after 24 hrs by Annexin-V-FITC/PI-staining based flow cytometric analysis (reference value: 32.5%). Format: functional. More on the design: scale not given: the % may be the effect or the level left. A digest of the protocol: as §1
For test [6], the system named is PC-12. The test can be described thus: Inhibition of H202-induced apoptosis in rat PC-12 cells assessed as late apoptotic cells at 50 uM after 24 hrs by Annexin-V-FITC/PI-staining based flow cytometric analysis (reference value: 32.5%). Format: functional. More on the design: scale not given: the % may be the effect or the level left. A digest of the protocol:
as §1

The test system of test [7] is PC-12. The test can be described thus: Inhibition of H202-induced apoptosis in rat PC-12 cells assessed as early apoptotic cells at 100 uM after 24 hrs by Annexin-V-FITC/PI-staining based flow cytometric analysis (reference value: 15.16%). More on the design: scale not given: the % may be the effect or the level left. Format: functional. The gist of the method:
as §1

In test [8] the target is T1, Nuclear factor erythroid 2-related factor 2 (Rattus norvegicus) (UniProt O54968).
T1 sequence (whole entry): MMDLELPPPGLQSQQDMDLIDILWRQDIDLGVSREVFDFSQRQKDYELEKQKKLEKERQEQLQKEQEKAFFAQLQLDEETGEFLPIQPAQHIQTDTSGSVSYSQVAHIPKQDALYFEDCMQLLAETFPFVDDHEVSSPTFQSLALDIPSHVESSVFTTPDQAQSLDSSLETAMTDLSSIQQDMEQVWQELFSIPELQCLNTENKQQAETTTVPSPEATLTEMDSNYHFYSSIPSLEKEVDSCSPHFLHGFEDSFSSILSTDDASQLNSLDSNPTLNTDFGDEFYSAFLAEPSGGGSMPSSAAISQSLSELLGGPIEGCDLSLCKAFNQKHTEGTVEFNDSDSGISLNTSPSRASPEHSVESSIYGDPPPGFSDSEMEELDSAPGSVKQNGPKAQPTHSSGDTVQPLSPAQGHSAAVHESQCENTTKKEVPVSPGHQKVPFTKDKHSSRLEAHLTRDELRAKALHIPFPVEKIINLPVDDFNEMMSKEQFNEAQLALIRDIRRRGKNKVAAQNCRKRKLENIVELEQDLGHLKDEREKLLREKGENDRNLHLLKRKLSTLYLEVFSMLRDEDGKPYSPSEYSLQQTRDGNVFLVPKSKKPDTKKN
The test can be described thus: Induction of Nrf2 nuclear translocation in rat PC-12 cells assessed as Nrf2 accumulation in nucleus at 25 uM by Western blot analysis. Format: cell-based. As to conditions: filed as activator, time 4-8 hrs, TDE = time-dependent effect. The gist of the method: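 PC12 cells incubated with 25 µM compound for 4, 6 and 8 h; nuclear and cytoplasmic fractions prepared with an extraction kit; nuclear, cytosolic and total Nrf2 assessed by SDS-PAGE/PVDF Western blot. Three independent experiments.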

Test [9] deals with PC-12. Description: Inhibition of H202-induced apoptosis in rat PC-12 cells assessed as late apoptotic cells at 12.5 uM after 24 hrs by Annexin-V-FITC/PI-staining based flow cytometric analysis (reference value: 32.5%). Format: functional. More on the design: scale not given: the % may be the effect or the level left. The gist of the method:
as §1

Test [10] deals with PC-12. Description: Inhibition of H202-induced apoptosis in rat PC-12 cells assessed as necrotic cells at 50 uM after 24 hrs by Annexin-V-FITC/PI-staining based flow cytometric analysis (reference value: 0.33%). Format: functional. Also noted: scale not given: the % may be the effect or the level left. The gist of the method: as §1

The source made the active and inactive calls. The calls are words filed in the database; no cut-off is given here.

As for `COc1ccccc1/C=C/C=C/C(=O)N1CCCCC1`, the outcome in test [1] and in [4] was Active. In addition, the Activity in test [2] was 12.01%; in test [5], 18.04%; in test [6] it was 12.95%; in test [7], 12.11%; in test [8] it was “Tde”; in test [9], 26.08%. For the same molecule, in [10], the Activity is given as 0.26%. Further, in test [3], the Time stood at 226.2 s.
